Experimental data gathered from unrelated publications.
Lines come from different studies, so protocols differ. pIC50: −log10 of the molar value.
Cell line: HCT-116
Read-out: cell growth or viability

For `COc1nc(NCc2cn(-c3ccc(C(=O)Nc4ccc(Cl)cc4)cc3)nn2)nc(OC)n1`, the pIC50 was 7.48 (MTT; 72 h).
`Cc1nc(Nc2ccc3c(c2)/C(=C/c2ccccc2)C(=O)N3Cc2ccccc2)c2ccccc2n1` has a pIC50 of 5.47 (MTT).
For `COc1ccc(-c2cc(-c3ccc(OC)cc3)c3c(=O)[nH]c(=O)[nH]c3n2)cc1`, the pIC50 was 5.18 (MTT; 48 h).
`Cc1nc(Nc2ccc3c(c2)C(C)(C)C(=O)N3C)c2ccccc2n1` gave a pIC50 of less than 4.30 (MTT).
For `CC(=NNC(=O)COc1ccc2c(C)c(Cc3ccccc3)c(=O)oc2c1C)c1ccc(Br)cc1`, the viability was 64.3% (MTT; 0.4 µg/mL).
With `Cc1ccc(-c2cc(-c3ccc(Cl)c(F)c3)c3c(=O)[nH]c(=O)[nH]c3n2)cc1` the pIC50 was 4.95 (MTT; 48 h).
For `Cc1nc(Nc2ccc3c(c2)/C(=C/c2ccccc2Cl)C(=O)N3)c2ccccc2n1`, the pIC50 was 5.44 (MTT).
With `COc1nc(NCc2cn(-c3ccc(NC(=O)c4ccccc4)cc3)nn2)nc(OC)n1` the pIC50 was 7.22 (MTT; 72 h).
With `COc1cc2ncnc(Nc3ccc4c(c3)/C(=C/c3ccccc3)C(=O)N4C)c2cc1OC` the pIC50 was 5.18 (MTT).
`Cc1ccc(-c2cc(-c3c(Cl)cccc3Cl)c3c(=O)[nH]c(=O)[nH]c3n2)cc1` has a pIC50 of 4.55 (MTT; 48 h).
For `O=C(O)c1cccnc1Nc1cccc(C(F)(F)F)c1`, the GI50 was greater than 40 µM (CCK-8; 72 h).
With `COc1ccc(-c2cc(-c3ccc(Cl)cc3)c3c(=O)n(C)c(=O)n(C)c3n2)cc1` the pIC50 was 5.12 (MTT; 48 h).
With `C=CC(=O)c1cccnc1Nc1cccc(C(F)(F)F)c1` the GI50 was 34.9 µM (CCK-8; 72 h).
The pIC50 of `Cc1nc(N(C)c2ccc3c(c2)/C(=C/c2ccccc2Cl)C(=O)N3C)c2ccccc2n1` is reported as 5.39 (MTT).
The pIC50 of `COc1ccc(-c2cc(-c3c(OC)cccc3OC)c3c(=O)n(C)c(=O)n(C)c3n2)cc1` is reported as 5.26 (MTT; 48 h).
`COc1nc(NCc2cn(-c3ccc(C(=O)Nc4ccc(Br)cc4)cc3)nn2)nc(OC)n1` gave a pIC50 of 7.55 (MTT; 72 h).
For `O=C(O)c1ccccc1Nc1cccc(C(F)(F)F)c1`, the GI50 was greater than 40 µM (CCK-8; 72 h).
The pIC50 of `COc1nc(NCc2cn(-c3ccc(NC(=O)c4ccc(F)cc4)cc3)nn2)nc(OC)n1` is reported as 7.91 (MTT; 72 h).
`COc1cc2ncnc(N(C)c3ccc4c(c3)/C(=C/c3ccccc3)C(=O)N4C)c2cc1OC` (mixture of isomers) has a pIC50 of 5.16 (MTT).
For `COc1nc(NCc2cn(-c3ccc(C(=O)Nc4ccc([N+](=O)[O-])cc4)cc3)nn2)nc(OC)n1`, the pIC50 was 7.23 (MTT; 72 h).
With `COc1ccc(-c2cc(-c3cc(OC)ccc3OC)c3c(=O)n(C)c(=O)n(C)c3n2)cc1` the pIC50 was 4.95 (MTT; 48 h).
The pIC50 of `COc1nc(NCc2cn(-c3ccc(C(=O)Nc4ccc(C(F)(F)F)cc4)cc3)nn2)nc(OC)n1` is reported as 8.85 (MTT; 72 h).
`COc1ccc(-c2cc(-c3c(OC)cccc3OC)c3c(=O)[nH]c(=O)[nH]c3n2)cc1` has a pIC50 of 4.54 (MTT; 48 h).
`COc1nc(NCc2cn(-c3ccc(NC(=O)c4ccc(Cl)cc4)cc3)nn2)nc(OC)n1` gave a pIC50 of 7.47 (MTT; 72 h).
With `Cc1nc(Nc2ccc3c(c2)/C(=C/c2ccccc2C)C(=O)N3C)c2ccccc2n1` the pIC50 was 4.69 (MTT).
The pIC50 of `Cc1ccc(-c2cc(-c3ccc(N(C)C)cc3)c3c(=O)n(C)c(=O)n(C)c3n2)cc1` is reported as 4.92 (MTT; 48 h).
